Test results published in ChEMBL document CHEMBL1764963, “In vitro and QSAR studies of cucurbitacins on HepG2 and HSC-T6 liver cell lines” (Bioorg Med Chem, 2011).
Activity calls are given as the source filed them. The rule behind the calls is not given here.

Assays:
HepG2 [1] = test: Hepatoprotective activity in human HepG2 cells assessed as protection against cell damage after 24 hrs by MTT assay; format: functional
HeLa = test: Cytotoxicity against human HeLa cells after 24 hrs by MTT assay; format: functional, cell-based
HepG2 [2] = test: Hepatoprotective activity in human HepG2 cells assessed as inhibition of CCl4-induced toxicity after 24 hrs by MTT assay; format: functional, cell-based; design: Activity: scale not given: the % may be the effect or the level left; conditions: for EC50: Homo sapiens, HepG2, 24 h
HepG2 [3] = test: (§1) Cytotoxicity against human HepG2 cells after 24 hrs assessed as inhibition of cell viability by MTT assay; format: cell-based; conditions: for IC50: Homo sapiens, HepG2, 24 h
HepG2 [4] = test: Ratio of IC50 for human HepG2 cells to IC50 for human HeLa cells
In short: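 Both lines (HepG2 grown 10 days, HeLa 7 days, in EMEM/10% FBS) seeded 24 h in 2% FBS at 30,000 and 15,000 cells/ml. Five-fold serial dilutions over 5 wells for 24 h. Viability by MTT at 570 nm versus cell-free and untreated controls. IC50 derived from log IC50. Ratio taken of the two IC50 values.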

[5] = Antiproliferative activity against serum-stimulated rat HSC-T6 cells after 24 hrs by MTT assay; format: functional, cell-based; conditions: HSC-T6, 24 h
HepG2 [6] = test: Ratio of IC50 to EC50 for hepatoprotective activity in human HepG2 cells; format: functional
[7] = Cytotoxicity against rat HSC-T6 cell after 24 hrs by MTT assay; format: cell-based; conditions: for IC50: Rattus norvegicus, HSC-T6, 24 h
[8] = Ratio of IC50 to EC50 for antiproliferative activity in rat HSC-T6 cells; format: functional
[9] = as §1; format: cell-based; conditions: human, HepG2 cells; read-out: INH
[10] = tested on: Radical scavenging activity; test: Antioxidant activity assessed as DPPH radical scavenging activity at 64 uM after 10 mins; format: functional
[11] = Inhibition of hyaluronidase activity at 71.68 mM
HepG2 [12] = test: Hepatoprotective activity in human HepG2 cells assessed as inhibition of CCl4-induced toxicity at 12.5% IC50 after 24 hrs by MTT assay; format: functional, cell-based
In short: (§2)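 HepG2 cells grown 10 days in EMEM with 10% FBS, then seeded 24 h at 30,000 cells/ml in 2% FBS. Test agent added together with CCl4 (4.5 x 10^-3 M) for 24 h. Silybin was tested at 1–200 uM. Cucurbitacins were tested at 0.5 and […] their IC50, then at 0.13 and 0.06. MTT read at 570 nm. % protection calculated against CCl4-only and media-only controls. Three experiments, ≥3 replicates each.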

HepG2 [13] = test: Hepatoprotective activity in human HepG2 cells assessed as inhibition of CCl4-induced toxicity at 6.25% IC50 after 24 hrs by MTT assay; format: functional, cell-based; in short: as §2
HSC-T6 = test: Cytotoxicity against rat HSC-T6 cell up to 300 uM after 24 hrs by MTT assay; format: functional, cell-based
In short: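 HSC-T6 rat stellate cells grown 4-5 days in EMEM/10% FBS, then seeded 24 h at 100,000 cells/ml in 2% FBS. Medium replaced with compound in fresh 10% FBS medium, two-fold dilutions across seven wells, for 24 h. Viability by MTT (570 nm) relative to cell-free and untreated controls. Three experiments, ≥3 replicates each.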

HepG2 [14] = test: Hepatoprotective activity in human HepG2 cells assessed as inhibition of CCl4-induced toxicity at 100 uM after 24 hrs by MTT assay; format: functional, cell-based; in short: as §2
[15] = Antioxidant activity assessed as inhibition of free radical production at 0.58 mM within 6 mins by ABTS+ decolorization assay; format: functional

Row | Structure (SMILES) | Activity (HepG2 [1]) | IC50 (HeLa) | EC50 (HepG2 [2]) | IC50 (HepG2 [3]) | EC50 [5] | Ratio IC50/EC50 (HepG2 [6]) | IC50 [7] | Ratio IC50/EC50 [8] | also measured
1 | CC(=O)OC(C)(C)/C=C/C(=O)[C@](C)(O)[C@H]1[C@H](O)C[C@@]2(C)[C@@H]3CC=C4[C@H](C[C@H](O)C(=O)C4(C)C)[C@]3(C)C(=O)C[C@]12C [CUCURBITACIN B] | 40% | 0.8 µM | 10.5 µM | 27.7 µM | 0.02 µM | 3 | 4.42 µM | 205 | Ratio IC50 (HepG2 [4]): 37
2 | ClC(Cl)(Cl)Cl [CARBON TETRACHLORIDE] |  |  |  |  |  |  |  |  | cytotoxicity at 24 h [9]: 50%
3 | COC1=C[C@@H]2C(=CC[C@@H]3[C@@]2(C)C(=O)C[C@]2(C)[C@@H]([C@@](C)(O)C(=O)CCC(C)(C)O)[C@H](O)C[C@@]32C)C(C)(C)C1=O | 40% |  | 5 µM |  | 0.18 µM |  | 6.7 µM |  | inhibition (INH) (HepG2 [2]): 74%
4 | CCOC1=C[C@@H]2C(=CC[C@@H]3[C@@]2(C)C(=O)C[C@]2(C)[C@@H]([C@@](C)(O)C(=O)/C=C/C(C)(C)OC(C)=O)[C@H](O)C[C@@]32C)C(C)(C)C1=O | 40% | 1.1 µM |  | 5.1 µM | 0.27 µM |  | 3.5 µM | 13 | Activity (HepG2 [2]): <50%; Ratio IC50 (HepG2 [4]): 5
5 | CC(C)OC1=C[C@@H]2C(=CC[C@@H]3[C@@]2(C)C(=O)C[C@]2(C)[C@@H]([C@@](C)(O)C(=O)/C=C/C(C)(C)O)[C@H](O)C[C@@]32C)C(C)(C)C1=O | 40% |  |  | 7.33 µM | 0.25 µM |  | 2.53 µM | 10 | Activity (HepG2 [2]): <50%
6 | CC(=O)OC(C)(C)/C=C/C(=O)[C@](C)(O)[C@H]1[C@H](O)C[C@@]2(C)[C@@H]3CC=C4[C@@H](C=C(OC(C)C)C(=O)C4(C)C)[C@]3(C)C(=O)C[C@]12C | 40% |  |  | 4.27 µM | 0.32 µM |  | 2.5 µM | 8 | 
7 | CCCOC1=C[C@@H]2C(=CC[C@@H]3[C@@]2(C)C(=O)C[C@]2(C)[C@@H]([C@@](C)(O)C(=O)/C=C/C(C)(C)O)[C@H](O)C[C@@]32C)C(C)(C)C1=O | 40% |  |  | 5 µM | 0.33 µM |  | 2.47 µM | 8 | Activity (HepG2 [2]): <50%
8 | CC(C)(O)/C=C/C(=O)[C@](C)(O)[C@H]1[C@H](O)C[C@@]2(C)[C@@H]3CC=C4[C@@H](C[C@H](O)C(=O)C4(C)C)[C@]3(C)C(=O)C[C@]12C [CUCURBITACIN D] | 40% | 0.7 µM | 9 µM | 77.3 µM | 0.07 µM | 9 | 26 µM | 379 | inhibition (INH) (HepG2 [2]): 74%; Ratio IC50 (HepG2 [4]): 107
9 | O=C1O[C@H]([C@@H](O)CO)C(O)=C1O |  |  |  |  |  |  |  |  | inhibition [10]: 50%
10 | CC(=O)OC(C)(C)/C=C/C(=O)[C@](C)(O)[C@H]1[C@H](O)C[C@@]2(C)[C@@H]3CC=C4[C@@H](C=C(O[C@@H]5O[C@H](CO)[C@@H](O)[C@H](O)[C@H]5O)C(=O)C4(C)C)[C@]3(C)C(=O)C[C@]12C | 40% | 37 µM | 45.3 µM | 227 µM | 3.28 µM | 5 | 102 µM | 31 | Ratio IC50 (HepG2 [4]): 6
11 | COC1=C[C@@H]2C(=CC[C@@H]3[C@@]2(C)C(=O)C[C@]2(C)[C@@H]([C@@](C)(O)C(=O)/C=C/C(C)(C)O)[C@H](O)C[C@@]32C)C(C)(C)C1=O | 40% |  | 5.25 µM | 15 µM | 0.11 µM | 3 | 6.37 µM | 60 | inhibition (INH) (HepG2 [2]): 74%
12 | CCCCC1C(=O)N(c2ccccc2)N(c2ccccc2)C1=O |  |  |  |  |  |  |  |  | inhibition [11]: 50%
13 | CCOC1=C[C@@H]2C(=CC[C@@H]3[C@@]2(C)C(=O)C[C@]2(C)[C@@H]([C@@](C)(O)C(=O)/C=C/C(C)(C)O)[C@H](O)C[C@@]32C)C(C)(C)C1=O | 40% |  |  |  | 0.34 µM |  | 3.53 µM |  | Activity (HepG2 [2]): <50%
14 | CC(C)(O)/C=C/C(=O)[C@](C)(O)[C@H]1[C@H](O)C[C@@]2(C)[C@@H]3CC=C4[C@@H](C=C(O[C@@H]5O[C@H](CO)[C@@H](O)[C@H](O)[C@H]5O)C(=O)C4(C)C)[C@]3(C)C(=O)C[C@]12C | 40% |  | 195 µM | 390 µM | 4.15 µM | 2 | 256 µM | 62 | 
15 | CCCOC1=C[C@@H]2C(=CC[C@@H]3[C@@]2(C)C(=O)C[C@]2(C)[C@@H]([C@@](C)(O)C(=O)/C=C/C(C)(C)OC(C)=O)[C@H](O)C[C@@]32C)C(C)(C)C1=O | 40% | 1.4 µM |  |  | 0.34 µM |  | 2.75 µM |  | inhibition (HepG2 [12]): inactive; inhibition (HepG2 [13]): inactive
16 | CC(=O)OC(C)(C)/C=C/C(=O)[C@](C)(O)[C@H]1[C@H](O)C[C@@]2(C)[C@@H]3CC=C4[C@@H](C=C(O)C(=O)C4(C)C)[C@]3(C)C(=O)C[C@]12C [CUCURBITACIN E] | 40% | 0.1 µM | 3.2 µM | 15.2 µM | 0.04 µM |  |  |  | inhibition (INH) (HepG2 [2]): 74%
17 | COc1cc(C2Oc3cc([C@H]4Oc5cc(O)cc(O)c5C(=O)[C@@H]4O)ccc3OC2CO)ccc1O (some centres not stated) [SILIBININ] | 40% |  | 45 µM |  | 18.8 µM |  |  |  | Activity (HepG2 [3]; human, hepg2, 24 h): Non-toxic; Activity (HSC-T6): Not toxic; inhibition (HepG2 [14]): Active; Activity ([7]; rat, hsc-t6, 24 h): Non-toxic
18 | COC1=C[C@@H]2C(=CC[C@@H]3[C@@]2(C)C(=O)C[C@]2(C)[C@@H]([C@@](C)(O)C(=O)/C=C/C(C)(C)OC(C)=O)[C@H](OC(C)=O)C[C@@]32C)C(C)(C)C1=O | 40% | 3.2 µM | 5.2 µM | 26 µM | 0.91 µM | 5 | 11.5 µM | 13 | Ratio IC50 (HepG2 [4]): 8
19 | Cc1c(C)c2c(c(C)c1O)CCC(C)(C(=O)O)O2 (configuration not stated) |  |  |  |  |  |  |  |  | inhibition [15]: 50%
20 | COC1=C[C@@H]2C(=CC[C@@H]3[C@@]2(C)C(=O)C[C@]2(C)[C@@H]([C@@](C)(O)C(=O)/C=C/C(C)(C)OC(C)=O)[C@H](O)C[C@@]32C)C(C)(C)C1=O | 40% |  | 2.4 µM | 12 µM | 0.08 µM | 5 | 2.83 µM | 35 | 
21 | CC(C)(O)/C=C/C(=O)[C@](C)(O)[C@H]1[C@H](O)C[C@@]2(C)[C@@H]3CC=C4[C@@H](C=C(O)C(=O)C4(C)C)[C@]3(C)C(=O)C[C@]12C [CUCURBITACIN I] | 40% |  | 3.16 µM | 15.8 µM | 0.02 µM | 5 | 3.6 µM | 150 | inhibition (INH) (HepG2 [2]): 74%
22 | CC(C)(O)/C=C/C(=O)[C@](C)(O)[C@H]1[C@H](O)C[C@@]2(C)[C@@H]3CC=C4[C@@H](CC(=O)[C@@H](O)C4(C)C)[C@]3(C)C(=O)C[C@]12C | 40% |  | 13.8 µM | 80.3 µM | 0.06 µM | 6 | 8.7 µM | 137 | inhibition (INH) (HepG2 [2]): 74%
